Source: ChEMBL document CHEMBL3596194, “Design, synthesis and biological evaluation of bivalent benzoxazolone and benzothiazolone ligands as potential anti-inflammatory/analgesic agents” (Bioorg Med Chem, 2015)
The source made the active and inactive calls. No cut-off for these calls is given here.

Test system: Mus musculus
Experiment: Antinociceptive activity in ip dosed Swiss mouse assessed as inhibition of acetic acid-induced writhing response at 3 mg/kg, ip administered 30 mins prior to acetic acid challenge measured for 20 mins relative to vehicle-treated control
Format: functional, organism-based
In short: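 Mice dosed i.p. with compound or vehicle 15 min before testing, or with indomethacin 3 mg/kg i.p. 30 min before. After 15 min habituation in an enclosure, 0.9% acetic acid given i.p. (1 ml/0.1 kg) and writhes counted for 20 min. Non-responders excluded; n = 4-6; mean ± SD.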

COc1ccc2c(c1)c(CC(=O)O)c(C)n2C(=O)c1ccc(Cl)cc1
inhibition: Active
